{"source": "ChEMBL document CHEMBL3593222", "about": "“6-Phenoxy-2-phenylbenzoxazoles, novel inhibitors of receptor for advanced glycation end products (RAGE)” (Bioorg Med Chem, 2015)", "key": {"HT-22": {"tested_on": "HT-22", "assay": "(§1) Cytotoxicity against mouse HT22 cells assessed as cell viability at 10 uM after 18 hrs by MTT assay", "type": "cell-based", "conditions": "ht-22, 18 h, 10 µM", "outline": "(§2)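 HT22 cells were grown in DMEM with 10% FBS and penicillin/streptomycin at 37 °C in 5% CO2, and seeded at 5000 cells/well. Next day they were exposed to 10 µM compound for 18 h. MTT was then added for 3 h, formazan dissolved in acidic 2-propanol, and OD read at 570 nm. Viability is blank-corrected absorbance relative to control. Run in triplicate.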"}, "[1]": {"target": "Advanced glycosylation end product-specific receptor (Homo sapiens) (UniProt Q15109)", "sequence (Q15109 whole entry)": "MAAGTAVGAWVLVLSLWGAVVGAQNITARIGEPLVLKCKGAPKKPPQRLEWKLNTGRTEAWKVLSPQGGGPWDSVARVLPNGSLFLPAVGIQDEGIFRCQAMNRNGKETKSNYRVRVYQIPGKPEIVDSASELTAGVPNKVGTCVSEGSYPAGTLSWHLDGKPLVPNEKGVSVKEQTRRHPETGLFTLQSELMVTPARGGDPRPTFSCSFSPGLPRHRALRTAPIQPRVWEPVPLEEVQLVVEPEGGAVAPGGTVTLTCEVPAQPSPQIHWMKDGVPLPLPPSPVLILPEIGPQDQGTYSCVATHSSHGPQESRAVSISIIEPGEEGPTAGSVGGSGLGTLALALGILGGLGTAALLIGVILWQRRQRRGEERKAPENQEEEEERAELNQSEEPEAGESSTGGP", "assay": "Inhibition of human RAGE-amyloid beta-42 interaction at 4 uM preincubated for 30 mins measured after 1 hr by FRET assay relative to control", "outline": "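Biotinylated human RAGE (2.5 µg) was premixed with 200 ng Cy3-streptavidin in PBS for 30 min at rt. Aβ42-FITC (50 µL of 40 nM) and compound (50 µL of 4 µM) were then added, in 200 µL final volume with 0.1% DMSO. Fluorescence was read 1 h later. FRET efficiency was computed from donor emission with and without acceptor, and percent inhibition was taken against vehicle. Triplicate.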"}, "[2]": {"assay": "as §1", "type": "cell-based, HT-22", "conditions": "HT22 cells, read-out: Activity", "outline": "as §2"}}, "note": "Activity calls are given as the source filed them. The calls are words filed in the database; no cut-off is given here."}
{"smiles": "CCOC(=O)N1CCN(CCCOc2ccc(-c3nc4ccc(Oc5ccc(Cl)cc5)cc4o3)cc2)CC1", "values": [{"measurement": "Activity", "setting": "HT-22", "value": "Non-toxic"}, {"measurement": "inhibition", "setting": "[1]", "value": 6.6, "unit": "%"}]}
{"smiles": "CCN(CC)CCCOc1ccc(-c2nc3ccc(Oc4cccc(C(F)(F)F)c4)cc3o2)cc1", "values": [{"measurement": "Activity", "setting": "HT-22", "value": "Non-toxic"}, {"measurement": "inhibition", "setting": "[1]", "value": 24.1, "unit": "%"}]}
{"smiles": "CC(C)(C)OC(=O)N[C@@H]1CCN(CCCOc2ccc(-c3nc4ccc(Oc5ccc(C(C)(C)C)cc5)cc4o3)cc2)C1", "values": [{"measurement": "Activity", "setting": "HT-22", "value": "Non-toxic"}, {"measurement": "inhibition", "setting": "[1]", "value": 26.8, "unit": "%"}]}
{"smiles": "N[C@@H]1CCN(CCCOc2ccc(-c3nc4ccc(Oc5ccc(Cl)cc5)cc4o3)cc2)C1", "values": [{"measurement": "Activity", "setting": "HT-22", "value": "Non-toxic"}, {"measurement": "inhibition", "setting": "[1]", "value": 19.6, "unit": "%"}]}
{"smiles": "Fc1ccc(Oc2ccc3nc(-c4ccc(OCCCN5CCOCC5)cc4)oc3c2)cc1", "values": [{"measurement": "Activity", "setting": "HT-22", "value": "Non-toxic"}, {"measurement": "inhibition", "setting": "[1]", "value": 56.7, "unit": "%"}]}
{"smiles": "Clc1ccc(Oc2ccc3nc(-c4ccc(OCCCN5CCCCC5)cc4)oc3c2)cc1", "values": [{"measurement": "viability at 18 h, 10 µM", "setting": "[2]", "value": 32.4, "unit": "%"}, {"measurement": "inhibition", "setting": "[1]", "value": 2.2, "unit": "%"}]}
{"smiles": "Clc1ccc(Oc2ccc3nc(-c4ccc(OCCCN5CCOCC5)cc4)oc3c2)cc1", "values": [{"measurement": "Activity", "setting": "HT-22", "value": "Non-toxic"}, {"measurement": "inhibition", "setting": "[1]", "value": "inactive"}]}
{"smiles": "Fc1ccc(Oc2ccc3nc(-c4ccc(OCCCN5CCCCC5)cc4)oc3c2)cc1", "values": [{"measurement": "Activity", "setting": "HT-22", "value": "Non-toxic"}, {"measurement": "inhibition", "setting": "[1]", "value": 30.3, "unit": "%"}]}
{"smiles": "CCN1CCC(Oc2ccc(-c3nc4ccc(Oc5ccc(Cl)cc5)cc4o3)cc2)CC1", "values": [{"measurement": "viability at 18 h, 10 µM", "setting": "[2]", "value": 38.2, "unit": "%"}, {"measurement": "inhibition", "setting": "[1]", "value": 15.3, "unit": "%"}]}
{"smiles": "CC(=O)N1CCC(COc2ccc(-c3nc4ccc(Oc5ccc(Cl)cc5)cc4o3)cc2)CC1", "values": [{"measurement": "viability at 18 h, 10 µM", "setting": "[2]", "value": 32.7, "unit": "%"}, {"measurement": "inhibition", "setting": "[1]", "value": "inactive"}]}
{"smiles": "CCN(CC)CCCOc1ccc(-c2nc3ccc(Oc4ccc(F)cc4)cc3o2)cc1", "values": [{"measurement": "Activity", "setting": "HT-22", "value": "Non-toxic"}, {"measurement": "inhibition", "setting": "[1]", "value": 5.4, "unit": "%"}]}
{"smiles": "CC(C)(C)C1CCN(CCCOc2ccc(-c3nc4ccc(Oc5ccc(Cl)cc5)cc4o3)cc2)CC1", "values": [{"measurement": "viability at 18 h, 10 µM", "setting": "[2]", "value": 32.2, "unit": "%"}, {"measurement": "inhibition", "setting": "[1]", "value": 16.6, "unit": "%"}]}
{"smiles": "CC(C)(C)OC(=O)N[C@H]1CCN(CCCOc2ccc(-c3nc4ccc(Oc5ccc(Cl)cc5)cc4o3)cc2)C1", "values": [{"measurement": "viability at 18 h, 10 µM", "setting": "[2]", "value": 58.2, "unit": "%"}, {"measurement": "inhibition", "setting": "[1]", "value": 16.6, "unit": "%"}]}
{"smiles": "CC(=O)N1CCC(Oc2ccc(-c3nc4ccc(Oc5ccc(Cl)cc5)cc4o3)cc2)CC1", "values": [{"measurement": "Activity", "setting": "HT-22", "value": "Non-toxic"}, {"measurement": "inhibition", "setting": "[1]", "value": 20, "unit": "%"}]}
{"smiles": "FC(F)(F)c1cccc(Oc2ccc3nc(-c4ccc(OCCCN5CCOCC5)cc4)oc3c2)c1", "values": [{"measurement": "Activity", "setting": "HT-22", "value": "Non-toxic"}, {"measurement": "inhibition", "setting": "[1]", "value": "inactive"}]}
{"smiles": "CC(C)(C)OC(=O)N1CCC(COc2ccc(-c3nc4ccc(Oc5ccc(Cl)cc5)cc4o3)cc2)CC1", "values": [{"measurement": "Activity", "setting": "HT-22", "value": "Non-toxic"}, {"measurement": "inhibition", "setting": "[1]", "value": "inactive"}]}
{"smiles": "Clc1ccc(Oc2ccc3nc(-c4ccc(OCCCN5CCCC5)cc4)oc3c2)cc1", "values": [{"measurement": "Activity", "setting": "HT-22", "value": "Non-toxic"}, {"measurement": "inhibition", "setting": "[1]", "value": "inactive"}]}
{"smiles": "CC(C)(C)c1ccc(Oc2ccc3nc(-c4ccc(OCCCN5CCCC5)cc4)oc3c2)cc1", "values": [{"measurement": "Activity", "setting": "HT-22", "value": "Non-toxic"}, {"measurement": "inhibition", "setting": "[1]", "value": "inactive"}]}
{"smiles": "Clc1ccc(Oc2ccc3nc(-c4ccc(OCCN5CCOCC5)cc4)oc3c2)cc1", "values": [{"measurement": "Activity", "setting": "HT-22", "value": "Non-toxic"}, {"measurement": "inhibition", "setting": "[1]", "value": 25.7, "unit": "%"}]}
{"smiles": "FC(F)(F)c1ccc(Oc2ccc3nc(-c4ccc(OCCCN5CCOCC5)cc4)oc3c2)cc1", "values": [{"measurement": "Activity", "setting": "HT-22", "value": "Non-toxic"}, {"measurement": "inhibition", "setting": "[1]", "value": 32.1, "unit": "%"}]}
{"smiles": "N[C@H]1CCN(CCCOc2ccc(-c3nc4ccc(Oc5ccc(Cl)cc5)cc4o3)cc2)C1", "values": [{"measurement": "Activity", "setting": "HT-22", "value": "Non-toxic"}, {"measurement": "inhibition", "setting": "[1]", "value": 29.9, "unit": "%"}]}
{"smiles": "CC(C)COC(=O)N1CCN(CCCOc2ccc(-c3nc4ccc(Oc5ccc(Cl)cc5)cc4o3)cc2)CC1", "values": [{"measurement": "Activity", "setting": "HT-22", "value": "Non-toxic"}, {"measurement": "inhibition", "setting": "[1]", "value": 41.2, "unit": "%"}]}
{"smiles": "CC(C)N1CCC(COc2ccc(-c3nc4ccc(Oc5ccc(Cl)cc5)cc4o3)cc2)CC1", "values": [{"measurement": "Activity", "setting": "HT-22", "value": "Non-toxic"}, {"measurement": "inhibition", "setting": "[1]", "value": 26.2, "unit": "%"}]}
{"smiles": "CC(C)(C)c1ccc(Oc2ccc3nc(-c4ccc(OCCCN5CCOCC5)cc4)oc3c2)cc1", "values": [{"measurement": "Activity", "setting": "HT-22", "value": "Non-toxic"}, {"measurement": "inhibition", "setting": "[1]", "value": "inactive"}]}
{"smiles": "CCN(CC)CCCOc1ccc(-c2nc3ccc(Oc4ccc(C(F)(F)F)cc4)cc3o2)cc1", "values": [{"measurement": "Activity", "setting": "HT-22", "value": "Non-toxic"}, {"measurement": "inhibition", "setting": "[1]", "value": 34.9, "unit": "%"}]}
{"smiles": "CC(C)(C)OC(=O)N1CCC(Oc2ccc(-c3nc4ccc(Oc5ccc(Cl)cc5)cc4o3)cc2)CC1", "values": [{"measurement": "Activity", "setting": "HT-22", "value": "Non-toxic"}, {"measurement": "inhibition", "setting": "[1]", "value": "inactive"}]}
{"smiles": "COC(=O)N1CCN(CCCOc2ccc(-c3nc4ccc(Oc5ccc(Cl)cc5)cc4o3)cc2)CC1", "values": [{"measurement": "Activity", "setting": "HT-22", "value": "Non-toxic"}, {"measurement": "inhibition", "setting": "[1]", "value": "inactive"}]}
